Among the data in ChEMBL document CHEMBL1127823, “The effect of fluorine substitution on the metabolism and antimalarial activity of amodiaquine” (J Med Chem, 1994) are pKa and IC50 values, retold here.

Series [1] in a line: pKa value of compound was evaluated. The format is physicochemical.
The test system of series [2] is Plasmodium falciparum. The series is described as follows: Antimalarial activity against Plasmodium falciparum T9-96. The format is functional, organism-based. A digest of the protocol: (§1)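 P. falciparum (Thai isolates; K1 uncloned, T9-96 cloned) kept in continuous culture in human erythrocytes, RPMI 1640 with 25 mM HEPES, 32 mM NaHCO3, 10% human serum, gassed 3% O2/4% CO2/93% N2. 48-h assay at 1% initial parasitaemia, 5% haematocrit; drugs from ethanol stocks (final <1% ethanol).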

Series [3] has as its system Plasmodium falciparum. The series is described as follows: Antimalarial activity against Plasmodium falciparum K1. The format is functional, organism-based. A digest of the protocol:
as §1

For `CCN(CC)Cc1cc(Nc2ccnc3cc(Cl)ccc23)ccc1O`, in series [1], the pKa (commonly the pH at which an ionisable group is half protonated) was determined as 4.95. The IC50 (as a rule, the concentration that inhibits the measured activity by half) in series [2] stood at 20 nM; in series [3], 24 nM.

Regarding `CCN(CC)Cc1cc(Nc2ccnc3cc(Cl)ccc23)ccc1F`, the pKa in series [1] came to 4.39. Besides, the IC50 was 40 nM in series [2] and 59 nM in series [3].

For the compound `CCN(CC)Cc1cc(Nc2ccnc3cc(Cl)ccc23)cc(F)c1O`, in series [1], the pKa came to 3.96. Further, the IC50 in series [2] is 37 nM; in series [3] it was 42 nM.

As to `CCN(CC)Cc1cc(Nc2ccnc3cc(Cl)ccc23)c(F)c(F)c1O`, the pKa in series [1] was found to be 3.42. The IC50 in series [2] came to 40 nM; in series [3] it was 56 nM.

In turn, `CCN(CC)Cc1c(O)cc(F)c(Nc2ccnc3cc(Cl)ccc23)c1F` displayed a pKa in series [1] of 2.59. In addition, the IC50 was found to be 34 nM in series [2] and 41 nM in series [3].

In series [1], `CCN(CC)Cc1c(O)c(F)c(F)c(Nc2ccnc3cc(Cl)ccc23)c1F` came in with a pKa of 2.17. For the same compound, the IC50 in series [2] was determined as 291 nM; in series [3], 500 nM.
